Test results from ChEMBL document CHEMBL2086304, “Synthesis and in vitro antimycobacterial and isocitrate lyase inhibition properties of novel 2-methoxy-2'-hydroxybenzanilides, their thioxo analogues and benzoxazoles” (Eur J Med Chem, 2012).
Converted amounts (≈) assume the structure as drawn.

How the values were obtained:
[1] = system: Mycobacterium kansasii; test: Antimycobacterial activity against isoniazid resistance Mycobacterium kansasii 225/80 after 21 days by micromethod; format: functional; settings: 225/80, 504 h
[2] = system: Mycobacterium tuberculosis; test: Antimycobacterial activity against Mycobacterium tuberculosis 331/88 after 21 days by micromethod; format: functional; settings: 331/88, 504 h
Method in brief: (§1)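 Inocula: M. tuberculosis My 331/88 at 10^-3 dilution, M. avium My 330/88 at 10^-5, M. kansasii My 235/80 and clinical isolate 6509/96 at 10^-4. Compounds added in DMSO at 1000 down to 0.5 (twofold series). Read at 14 and 21 days, plus 7 days for M. kansasii. MIC taken as lowest concentration inhibiting growth.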

[3] = system: Mycobacterium tuberculosis; test: Antimycobacterial activity against Mycobacterium tuberculosis 331/88 after 14 days by micromethod; format: functional; settings: 331/88, 336 h; method in brief: as §1
[4] = system: HepG2; test: Cytotoxicity against human HepG2 cells after 24 hrs by CellTiter-96 cell viability assay; format: functional, cell-based; settings: HepG2, 24 h
Method in brief: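 Hep G2 human hepatic cells (passage 12), 10,000 per well, grown 24 h at 37 °C, 5% CO2 in MEM with 1% glutamine, 10% FBS and 1% nonessential amino acids. Compounds in DMSO at eight increasing concentrations, quadruplicate, 24 h at 37 °C. Kit reagent added, 1.5 h at 37 °C, absorbance 490 nm. IC50 is the concentration reducing viability to 50% of control.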

[5] = system: Mycobacterium avium; test: Antimycobacterial activity against isoniazid resistance Mycobacterium avium 330/88 after 14 days by micromethod; format: functional; settings: 330/88, 336 h; method in brief: as §1
[6] = molecular target: T1, Isocitrate lyase (Mycobacterium tuberculosis) (UniProt P9WKK7); test: Inhibition of Mycobacterium tuberculosis H37Rv isocitrate lyase expressed in Escherichia coli HB101 at 10 umol/L
T1 sequence (whole entry): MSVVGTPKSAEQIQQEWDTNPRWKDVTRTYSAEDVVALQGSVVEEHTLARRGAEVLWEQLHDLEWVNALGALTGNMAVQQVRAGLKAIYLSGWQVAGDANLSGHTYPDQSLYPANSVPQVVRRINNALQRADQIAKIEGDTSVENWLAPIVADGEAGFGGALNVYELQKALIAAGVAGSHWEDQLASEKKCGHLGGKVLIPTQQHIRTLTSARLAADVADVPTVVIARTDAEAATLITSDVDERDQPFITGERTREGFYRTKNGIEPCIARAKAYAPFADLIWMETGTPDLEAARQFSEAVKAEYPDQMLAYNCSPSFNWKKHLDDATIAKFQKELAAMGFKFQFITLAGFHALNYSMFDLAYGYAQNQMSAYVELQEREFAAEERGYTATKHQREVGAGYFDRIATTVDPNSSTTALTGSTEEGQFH
Method in brief: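 Isocitrate lyase assayed per Dixon–Kornberg in 96-well format. Buffer: 50 mmol/L KH2PO4, 4 mmol/L MgCl2, 4 mmol/L phenylhydrazine, 12 mmol/L cysteine, pH 7.0. Glyoxylate phenylhydrazone read at 324 nm. Compounds added in DMSO, with DMSO-alone inhibition subtracted.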

[7] = system: Mycobacterium kansasii; test: Antimycobacterial activity against isoniazid resistance Mycobacterium kansasii 225/80 after 14 days by micromethod; format: functional; settings: 225/80, 336 h
[8] = system: Mycobacterium avium; test: Antimycobacterial activity against isoniazid resistance Mycobacterium avium 330/88 after 21 days by micromethod; format: functional; settings: 330/88, 504 h; method in brief: as §1
[9] = system: Mycobacterium kansasii; test: Antimycobacterial activity against Mycobacterium kansasii 6509/96 clinical isolate after 21 days by micromethod; format: functional; settings: 6509/96, 504 h; method in brief: as §1
[10] = system: Mycobacterium kansasii; test: Antimycobacterial activity against Mycobacterium kansasii 6509/96 clinical isolate after 7 days by micromethod; format: functional; settings: 6509/96, 168 h; method in brief: as §1
[11] = system: Mycobacterium kansasii; test: Antimycobacterial activity against isoniazid resistance Mycobacterium kansasii 225/80 after 7 days by micromethod; format: functional; settings: 225/80, 168 h
[12] = Selectivity index, ratio of IC50 for human HepG2 cells to MIC for Mycobacterium tuberculosis 331/88 after 14 days; format: functional
Method in brief: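 Cytotoxicity in Hep G2 cells (passage 12), 10,000 cells/well, in MEM with 10% FBS, 1% glutamine and 1% nonessential amino acids. Cells preincubated 24 h, 37 °C, 5% CO2. Compounds in DMSO at eight concentrations in quadruplicate, 24 h. MTS-type reagent added for 1.5 h, A490 read, IC50 taken at 50% viability. SI = this IC50 over the 14-day M. tuberculosis MIC.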

[13] = system: Mycobacterium kansasii; test: Antimycobacterial activity against Mycobacterium kansasii 6509/96 clinical isolate after 14 days by micromethod; format: functional; settings: 6509/96, 336 h; method in brief: as §1

Structure (SMILES)	MIC [1] [µM]	MIC [2] [µM]	MIC [3] [µM]	IC50 [4] [µM]	MIC [5] [µM]	inhibition [6] [%]	MIC [7] [µM]	MIC [8] [µM]	MIC [9] [µM]	MIC [10] [µM]	MIC [11] [µM]	Selectivity Index [12]	MIC [13] [µM]
COc1cc(Cl)ccc1C(=S)Nc1cc(C(F)(F)F)ccc1O	125 (≈ 45.2 µg/mL)	62.5 (≈ 22.6 µg/mL)	32 (≈ 11.6 µg/mL)	5.74	32 (≈ 11.6 µg/mL)	0	62.5 (≈ 22.6 µg/mL)	62.5 (≈ 22.6 µg/mL)	125 (≈ 45.2 µg/mL)	32 (≈ 11.6 µg/mL)	32 (≈ 11.6 µg/mL)	0.18	62.5 (≈ 22.6 µg/mL)
COc1cc(Cl)ccc1C(=O)Nc1cc(C(F)(F)F)ccc1O	250 (≈ 86.4 µg/mL)	250 (≈ 86.4 µg/mL)	250 (≈ 86.4 µg/mL)	25.4	250 (≈ 86.4 µg/mL)	0	250 (≈ 86.4 µg/mL)	250 (≈ 86.4 µg/mL)	250 (≈ 86.4 µg/mL)	250 (≈ 86.4 µg/mL)	250 (≈ 86.4 µg/mL)	0.1	250 (≈ 86.4 µg/mL)
COc1ccc(Cl)cc1C(=O)Nc1ccc(Br)cc1O	500 (≈ 178 µg/mL)	8 (≈ 2.85 µg/mL)	4 (≈ 1.43 µg/mL)	7.98	500 (≈ 178 µg/mL)	0	500 (≈ 178 µg/mL)	500 (≈ 178 µg/mL)	250 (≈ 89.2 µg/mL)	250 (≈ 89.2 µg/mL)	500 (≈ 178 µg/mL)	2	250 (≈ 89.2 µg/mL)
COc1ccc(Cl)cc1C(=O)Nc1cc(Br)ccc1O	8 (≈ 2.85 µg/mL)	8 (≈ 2.85 µg/mL)	8 (≈ 2.85 µg/mL)	4.09	62.5 (≈ 22.3 µg/mL)	0	8 (≈ 2.85 µg/mL)	62.5 (≈ 22.3 µg/mL)	8 (≈ 2.85 µg/mL)	4 (≈ 1.43 µg/mL)	4 (≈ 1.43 µg/mL)	0.51	8 (≈ 2.85 µg/mL)
COc1cc(Cl)ccc1C(=S)Nc1ccc(Cl)cc1O	62.5 (≈ 20.5 µg/mL)	32 (≈ 10.5 µg/mL)	16 (≈ 5.25 µg/mL)	5.11	32 (≈ 10.5 µg/mL)	10	32 (≈ 10.5 µg/mL)	32 (≈ 10.5 µg/mL)	32 (≈ 10.5 µg/mL)	16 (≈ 5.25 µg/mL)	16 (≈ 5.25 µg/mL)	0.32	32 (≈ 10.5 µg/mL)
COc1ccc(Cl)cc1C(=O)Nc1ccc(Cl)cc1O	62.5 (≈ 19.5 µg/mL)	4 (≈ 1.25 µg/mL)	4 (≈ 1.25 µg/mL)	51.3	62.5 (≈ 19.5 µg/mL)	10	32 (≈ 9.99 µg/mL)	250 (≈ 78 µg/mL)	16 (≈ 4.99 µg/mL)	8 (≈ 2.5 µg/mL)	16 (≈ 4.99 µg/mL)	12.83	16 (≈ 4.99 µg/mL)
COc1ccc(Cl)cc1C(=S)Nc1ccc(Br)cc1O	62.5 (≈ 23.3 µg/mL)	32 (≈ 11.9 µg/mL)	32 (≈ 11.9 µg/mL)	7.6	62.5 (≈ 23.3 µg/mL)	7	32 (≈ 11.9 µg/mL)	125 (≈ 46.6 µg/mL)	32 (≈ 11.9 µg/mL)	16 (≈ 5.96 µg/mL)	16 (≈ 5.96 µg/mL)	0.24	32 (≈ 11.9 µg/mL)
COc1cc(Cl)ccc1C(=O)Nc1cc(Cl)c(Cl)cc1O	500 (≈ 173 µg/mL)	500 (≈ 173 µg/mL)	500 (≈ 173 µg/mL)	11.5	> 1000	0	500 (≈ 173 µg/mL)	> 1000	250 (≈ 86.6 µg/mL)	250 (≈ 86.6 µg/mL)	500 (≈ 173 µg/mL)	0.02	250 (≈ 86.6 µg/mL)
COc1cc(Cl)ccc1C(=O)Nc1ccc(Br)cc1O	125 (≈ 44.6 µg/mL)	125 (≈ 44.6 µg/mL)	125 (≈ 44.6 µg/mL)	46.6	125 (≈ 44.6 µg/mL)	0	125 (≈ 44.6 µg/mL)	125 (≈ 44.6 µg/mL)	125 (≈ 44.6 µg/mL)	125 (≈ 44.6 µg/mL)	125 (≈ 44.6 µg/mL)	0.37	125 (≈ 44.6 µg/mL)
COc1cc(Cl)ccc1C(=O)Nc1cc(Cl)ccc1O	125 (≈ 39 µg/mL)	125 (≈ 39 µg/mL)	125 (≈ 39 µg/mL)	87	125 (≈ 39 µg/mL)	0	125 (≈ 39 µg/mL)	125 (≈ 39 µg/mL)	62.5 (≈ 19.5 µg/mL)	16 (≈ 4.99 µg/mL)	125 (≈ 39 µg/mL)	0.7	62.5 (≈ 19.5 µg/mL)
COc1cc(Cl)ccc1C(=S)Nc1ccc(C(F)(F)F)cc1O	62.5 (≈ 22.6 µg/mL)	62.5 (≈ 22.6 µg/mL)	32 (≈ 11.6 µg/mL)	3.14	62.5 (≈ 22.6 µg/mL)	23	62.5 (≈ 22.6 µg/mL)	62.5 (≈ 22.6 µg/mL)	62.5 (≈ 22.6 µg/mL)	32 (≈ 11.6 µg/mL)		0.1	62.5 (≈ 22.6 µg/mL)
COc1ccc(Cl)cc1C(=S)Nc1ccc(C(F)(F)F)cc1O	62.5 (≈ 22.6 µg/mL)	62.5 (≈ 22.6 µg/mL)	62.5 (≈ 22.6 µg/mL)	3.69	32 (≈ 11.6 µg/mL)	21	62.5 (≈ 22.6 µg/mL)	62.5 (≈ 22.6 µg/mL)	62.5 (≈ 22.6 µg/mL)	32 (≈ 11.6 µg/mL)		0.06	62.5 (≈ 22.6 µg/mL)
COc1cc(Cl)ccc1C(=O)Nc1ccc(C(F)(F)F)cc1O	250 (≈ 86.4 µg/mL)	250 (≈ 86.4 µg/mL)	250 (≈ 86.4 µg/mL)	3.9	62.5 (≈ 21.6 µg/mL)	7	250 (≈ 86.4 µg/mL)	62.5 (≈ 21.6 µg/mL)	250 (≈ 86.4 µg/mL)	250 (≈ 86.4 µg/mL)		0.02	250 (≈ 86.4 µg/mL)
COc1ccc(Cl)cc1C(=O)Nc1ccc(C(F)(F)F)cc1O	250 (≈ 86.4 µg/mL)	500 (≈ 173 µg/mL)	500 (≈ 173 µg/mL)	4.91	62.5 (≈ 21.6 µg/mL)	2	250 (≈ 86.4 µg/mL)	62.5 (≈ 21.6 µg/mL)	250 (≈ 86.4 µg/mL)	250 (≈ 86.4 µg/mL)		0.01	250 (≈ 86.4 µg/mL)
